Here are results for 23 compounds from ChEMBL document CHEMBL1155110, “Ribose-modified purine nucleosides as ribonucleotide reductase inhibitors. Synthesis, antitumor activity, and molecular modeling of N6-substituted 3'-C-methyladenosine derivatives” (J Med Chem, 2008).

The test system of one assay is Caco-2. As to the kind of experiment: Antitumor activity against human CaCo2 cells after 48 hrs by MTS assay. Format: functional. As to conditions: Caco-2, 48 h. The essentials:
(§1)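 Cells grown in RPMI 1640 (K562) or MEM with Earle's salts (HT-29, CaCo-2, MCF-7) plus 10% FBS, 37 °C, 5% CO2; adherent lines trypsinized to single-cell suspension. Log-phase cells plated at about 5000 cells/mL, acclimatized 24 h, then exposed to serial dilutions in triplicate, up to 250 µM, for 48 h. MTS/PMS added 3 h; absorbance 490 nm; GI50 from growth inhibition.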
For orientation: Tetrazolium dyes change colour on reduction, which living cells bring about.

Assay [1] relates to K562. As to the kind of experiment: Antitumor activity against human K562 cells after 48 hrs by MTS assay. Format: functional. The settings on record: K562, 48 h. The essentials: as §1
The subject of a further assay is MCF7. As to the kind of experiment: Antitumor activity against human MCF7 cells after 48 hrs by MTS assay. Format: functional. As to conditions: MCF7, 48 h. The method in brief:
as §1

The test system of the next assay is HT-29. Briefly: Antitumor activity against human HT29 cells after 48 hrs by MTS assay. Format: functional. The settings on record: HT-29, 48 h. The method in brief: as §1
Another assay addresses T1, Adenosine receptor A3 (Homo sapiens, UniProt P0DMS8).
T1 sequence (P0DMS8 whole entry): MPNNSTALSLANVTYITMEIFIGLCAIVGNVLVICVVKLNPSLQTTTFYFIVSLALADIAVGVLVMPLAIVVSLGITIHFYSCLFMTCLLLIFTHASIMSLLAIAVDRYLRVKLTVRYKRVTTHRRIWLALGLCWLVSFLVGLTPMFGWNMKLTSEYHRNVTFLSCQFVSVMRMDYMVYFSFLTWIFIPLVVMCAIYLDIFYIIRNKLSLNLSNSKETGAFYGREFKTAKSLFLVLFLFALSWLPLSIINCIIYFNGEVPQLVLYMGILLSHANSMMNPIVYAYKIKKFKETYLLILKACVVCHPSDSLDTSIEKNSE
Briefly: Inhibition of human adenosine A3 receptor.

The subject of assay [2] is HL-60. As to the kind of experiment: Decrease in intracellular dATP pool in human HL60 cells at 10 uM after 24 hrs relative to control. More on the design: scale not given: the % may be the effect or the level left. Format: functional. The method in brief: (§2)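 HL-60 cells in log phase (0.5 × 10^6 per ml) incubated 24 h with drug at 2.5, 5 or 10 µM. dNTPs extracted from 5 × 10^7 cells by trichloroacetic acid lysis, Freon/tri-n-octylamine neutralization, periodate oxidation with methylamine (37 °C, 30 min). Quantified by SAX HPLC in ammonium phosphate pH 3.4 with 2% acetonitrile, UV 280/260 nm; expressed versus untreated control.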

For assay [3], the system named is HL-60. Briefly: Decrease in intracellular dATP pool in human HL60 cells at 5 uM after 24 hrs relative to control. Format: functional. More on the design: scale not given: the % may be the effect or the level left. The essentials: as §2
The subject of assay [4] is HL-60. As to the kind of experiment: Decrease in intracellular dATP pool in human HL60 cells at 2.5 uM after 24 hrs relative to control. More on the design: scale not given: the % may be the effect or the level left. Format: functional. The essentials:
as §2

Assay [5] relates to HL-60. As to the kind of experiment: Decrease in intracellular dATP pool in human HL60 cells at 40 nM relative to control. Also on record: scale not given: the % may be the effect or the level left.
In assay [6] the test system is HL-60. Briefly: Decrease in intracellular dCTP pool in human HL60 cells at 40 nM relative to control. More on the design: scale not given: the % may be the effect or the level left. Format: functional.
Assay [7] deals with K562. Briefly: Growth inhibition of 1 uM 1,4-dihydro-2-methyl-6-phenyl-4-(phenylethyl)-3,5-pyridine-dicarboxylic acid 3-ethyl-5-[(3-nitrophenyl) methyl] ester pretreated human K562 cells after 48 hrs by MTS assay. Format: functional.
Assay [8] concerns K562. Briefly: Growth inhibition of 1 uM 1,4-dihydro-2-methyl-6-phenyl-4-(phenylethyl)-3,5-pyridine-dicarboxylic acid 3-ethyl-5-[(3-nitrophenyl) methyl] ester pretreated human K562 cells after 72 hrs by MTS assay. Format: functional.
In assay [9] the test system is K562. As to the kind of experiment: Growth inhibition of 0.1 uM 1,4-dihydro-2-methyl-6-phenyl-4-(phenylethyl)-3,5-pyridine-dicarboxylic acid 3-ethyl-5-[(3-nitrophenyl) methyl] ester pretreated human K562 cells after 72 hrs by MTS assay. Format: functional.
Assay [10] concerns K562. Briefly: Growth inhibition of 0.1 uM 1,4-dihydro-2-methyl-6-phenyl-4-(phenylethyl)-3,5-pyridine-dicarboxylic acid 3-ethyl-5-[(3-nitrophenyl) methyl] ester pretreated human K562 cells after 48 hrs by MTS assay. Format: functional.

Molecules are shown by their SMILES.

For orientation: GI50 means the concentration at which growth is held to half of that of the control. Turning to `OC[C@H]1O[C@@H](n2cnc3c(NC4CCCC4)nc(Cl)nc32)[C@H](O)[C@@H]1O`, the GI50 in the assay on Caco-2, with K562 [1], in the assay with MCF7 and in the assay with HT-29 was > 250 µM each time.

A word on the Ki: it is a measure of affinity in units of concentration, obtained from inhibition or displacement. For the compound `OC[C@H]1O[C@@H](n2cnc3c(NCc4cccs4)ncnc32)[C@H](O)[C@@H]1O`, on Adenosine receptor A3, the Ki came to 0.06 µM. Moreover, the GI50 in the assay with Caco-2 worked out at 3.3 µM; with K562 [1], 3.1 µM; in the assay with MCF7, 51.5 µM; in the assay on HT-29 it was 53.4 µM.

With `OC[C@H]1O[C@@H](n2cnc3c(NC4CCCCC4)ncnc32)[C@H](O)[C@@H]1O`, the concentration for 50% growth inhibition (GI50) in the assay on Caco-2, in the assay with K562 [1], with MCF7 and in the assay on HT-29 was > 250 µM each time.

`C[C@@]1(O)[C@@H](CO)O[C@@H](n2cnc3c(NC4CCCCCC4)ncnc32)[C@@H]1O`: the GI50 is > 250 µM with Caco-2, 83 µM with K562 [1], 200 µM in the assay with MCF7 and 106 µM with HT-29.

Regarding `C[C@@]1(O)[C@@H](CO)O[C@@H](n2cnc3c(Nc4ccccc4)ncnc32)[C@@H]1O`, the GI50 is 246 µM in the assay on Caco-2, 98 µM in the assay on K562 [1], 207 µM in the assay on MCF7 and 137 µM with HT-29.

Regarding `C[C@@]1(O)[C@@H](CO)O[C@@H](n2cnc3c(NCc4ccccc4)ncnc32)[C@@H]1O`, the GI50 with Caco-2, in the assay on K562 [1], in the assay on MCF7 and in the assay on HT-29 was > 250 µM in each case.

`C[C@@]1(O)[C@@H](CO)O[C@@H](n2cnc3c(Nc4cc[nH]n4)ncnc32)[C@@H]1O`: the 50% growth inhibitory concentration (GI50) in the assay on Caco-2, with K562 [1], with MCF7 and in the assay on HT-29 was > 250 µM each time.

Consider `C[C@@]1(O)[C@@H](CO)O[C@@H](n2cnc3c(NCc4cccs4)ncnc32)[C@@H]1O`, for which the GI50 in the assay on Caco-2, in the assay with K562 [1], with MCF7 and in the assay on HT-29 was > 250 µM each time.

As to `C[C@@]1(O)[C@@H](CO)O[C@@H](n2cnc3c(N)ncnc32)[C@@H]1O`, the 50% growth inhibitory concentration (GI50) was found to be 23.2 µM in the assay on Caco-2, 9.4 µM with K562 [1], 22.4 µM with MCF7 and 26.1 µM in the assay with HT-29.

On to `C[C@@]1(O)[C@@H](CO)O[C@@H](n2cnc3c(NC4CC4)ncnc32)[C@@H]1O`, for which the 50% growth inhibitory concentration (GI50) in the assay with Caco-2 was > 250 µM; in the assay with K562 [1], 73 µM; in the assay on MCF7, > 250 µM; with HT-29, > 250 µM.

Regarding `C[C@@]1(O)[C@@H](CO)O[C@@H](n2cnc3c(NC4CCC4)ncnc32)[C@@H]1O`, the GI50 in the assay on Caco-2 was > 250 µM; in the assay on K562 [1], 246 µM; with MCF7, > 250 µM; with HT-29 it was > 250 µM.

For `C[C@@]1(O)[C@@H](CO)O[C@@H](n2cnc3c(NC4CCCC4)ncnc32)[C@@H]1O`, the GI50 in the assay on Caco-2 was > 250 µM; in the assay on K562 [1] it was 145 µM; in the assay with MCF7 it was > 250 µM; with HT-29, > 250 µM.

In the case of `C[C@@]1(O)[C@@H](CO)O[C@@H](n2cnc3c(NC4CCCC4)nc(Cl)nc32)[C@@H]1O`, the GI50 in the assay with Caco-2, with K562 [1], in the assay with MCF7 and in the assay on HT-29 was > 250 µM in each case.

For `C[C@@]1(O)[C@@H](CO)O[C@@H](n2cnc3c(NCc4ccco4)ncnc32)[C@@H]1O`, the concentration for 50% growth inhibition (GI50) in the assay on Caco-2, with K562 [1], in the assay on MCF7 and in the assay with HT-29 was > 250 µM in each case.

On to `C[C@@]1(O)[C@@H](CO)O[C@@H](n2cnc3c(NC4CCCCC4)ncnc32)[C@@H]1O`, for which the GI50 in the assay on Caco-2 was 223 µM; with K562 [1], 50 µM; in the assay with MCF7, > 250 µM; with HT-29, > 250 µM.

Take `C[C@@]1(O)[C@H](O)[C@@H](CO)O[C@H]1n1cnc2c(N)ncnc21`: the concentration for 50% growth inhibition (GI50) in the assay with Caco-2 was > 100 µM; in the assay with K562 [1], 16 µM; in the assay on MCF7, > 100 µM; with HT-29, > 100 µM.

On to `C[C@@]1(O)[C@@H](CO)O[C@@H](n2cnc3c(N[C@@H]4C[C@@H]5CC[C@@H]4C5)ncnc32)[C@@H]1O` (racemic), for which the Activity in the assay on HL-60 [2] amounted to 10%; with HL-60 [3], 28%; with HL-60 [4], 65%. Moreover, the concentration for 50% growth inhibition (GI50) in the assay on Caco-2 is 56 µM; in the assay with K562 [1], 32.5 µM; in the assay on MCF7 it was 56 µM; in the assay on HT-29, 65.8 µM.

For `OC[C@H]1O[C@@H](n2cnc3c(N[C@@H]4C[C@@H]5CC[C@@H]4C5)ncnc32)[C@H](O)[C@@H]1O` (racemic), the 50% growth inhibitory concentration (GI50) with Caco-2 was > 250 µM; with K562 [1], 116 µM; in the assay on MCF7, > 250 µM; with HT-29 it was > 250 µM.

For the compound `Nc1ccn([C@@H]2O[C@H](CO)[C@@H](O)C2(F)F)c(=O)n1` [GEMCITABINE], the GI50 in the assay with Caco-2 stood at 0.18 µM; in the assay on K562 [1] it was 0.32 µM; in the assay on MCF7, 0.01 µM; in the assay on HT-29, 0.03 µM. The Activity in the assay on HL-60 [5] amounted to 13.9%; in the assay with HL-60 [6], 6.1%.

With `OC[C@H]1O[C@@H](n2cnc3c(NCc4ccco4)ncnc32)[C@H](O)[C@@H]1O` [KINETIN RIBOSIDE], the inhibition constant Ki at Adenosine receptor A3 turned out to be 0.022 µM. Further, the concentration for 50% growth inhibition (GI50) in the assay on Caco-2 came out at 45.6 µM; in the assay with K562 [1], 3.3 µM; in the assay with MCF7 it was 45.6 µM; with HT-29, 60.2 µM.

With `OC[C@H]1O[C@@H](n2cnc3c(NCc4ccccc4)ncnc32)[C@H](O)[C@@H]1O` [N6-BENZYLADENOSINE], the concentration for 50% growth inhibition (GI50) worked out at 4.17 µM in the assay with K562 [7]; 7.4 µM in the assay on Caco-2; 2.92 µM in the assay with K562 [8]; 2.92 µM in the assay on K562 [9]; 4.6 µM in the assay with K562 [1]; 61 µM in the assay with MCF7. Also, the figures for the GI50 with HT-29 and with K562 [10] were 22.3 µM and 3.91 µM, respectively. The compound also yielded an inhibition constant Ki at Adenosine receptor A3 of 0.0413 µM.

Take `OC[C@H]1O[C@@H](n2cnc3c(NC4CCCC4)ncnc32)[C@H](O)[C@@H]1O` [N6-CYCLOPENTYLADENOSINE]: the GI50 with Caco-2, in the assay with K562 [1], in the assay with MCF7 and in the assay with HT-29 was > 250 µM in each case.

For the compound `OC[C@H]1O[C@@H](n2cnc3c(Nc4ccccc4)ncnc32)[C@H](O)[C@@H]1O` [N6-PHENYLADENOSINE], the 50% growth inhibitory concentration (GI50) in the assay on Caco-2, in the assay with K562 [1], with MCF7 and in the assay with HT-29 was > 250 µM each time.
